Screens: PubChem BioAssay, The Scripps Research Institute Molecular Screening Center
Sampled rows, rich in hits. Any-hit rate of the full collection: about 4.5%.
TAAR1 ag = human TAAR1 agonism; 0.99% of 360,000 active; activation, % at 3 µM; CHO RD-HGA16 TAAR1, Fluo-8 calcium fluorescence; vehicle wells 0%, saturating PEA agonist 100%; Q96RJ0;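 active = activation above the mean activation of all test compounds in the run plus 3 SD, cut at about 38% in these data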
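test system = CHO RD-HGA16 cells carrying human TAAR1 plus Gα16 | schedule = 17-24 h seeding, 75 min 37 °C dye, 30 min RT | compound dosing = 3 µM single concentration | control set = DMSO and PEA EC100 | replicates = n 1 | signal = Fluo-8 fluorescence, 5 s baseline then 140 s kinetic read | measure = percent activation vs PEA EC100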
OX1R antag-1 = human HCRTR1 antagonism | O43613 | 0.43% of 330,000 active | CHO/OX1R cells, Fluo-8 calcium fluorescence, orexin A | inhibition, % at 5 µM;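 active = inhibition above its plate's threshold, mean inhibition of all tested compounds on the plate plus 3 SD, cut at about 37% in these data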;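 note: 0% = orexin A challenge wells and 100% = SB-334867-A antagonist wells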
Target sequence (O43613 whole entry, looked up): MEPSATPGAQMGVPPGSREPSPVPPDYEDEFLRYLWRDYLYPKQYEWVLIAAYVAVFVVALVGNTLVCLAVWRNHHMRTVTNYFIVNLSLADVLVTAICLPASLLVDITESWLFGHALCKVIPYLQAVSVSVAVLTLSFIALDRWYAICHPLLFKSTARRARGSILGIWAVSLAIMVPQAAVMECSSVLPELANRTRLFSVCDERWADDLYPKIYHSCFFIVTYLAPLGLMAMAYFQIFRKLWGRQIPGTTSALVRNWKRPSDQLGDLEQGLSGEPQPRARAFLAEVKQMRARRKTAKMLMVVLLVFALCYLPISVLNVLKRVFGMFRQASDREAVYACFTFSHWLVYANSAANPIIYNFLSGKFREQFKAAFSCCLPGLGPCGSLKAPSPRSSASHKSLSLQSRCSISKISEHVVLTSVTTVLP
GPR7 antagonist = antagonists of human GPR7 (neuropeptides B/W receptor 1); inhibition, % at 4.4 µM; 1.1% of 290,000 active; GPR7-expressing cells, fluorescence antagonist assay; P48145; in the data active = inhibition above about 16%, passing the limit was not always enough;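 note: cells stimulated with the agonist NPW; 0% = agonist with vehicle and 100% = vehicle without agonist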
OX1R antag-2 = blocks the human orexin 1 receptor | 1.8% of 330,000 active | OX1R-expressing cells, FRET antagonist read-out | O43613 | inhibition, % at 6.6 µM; in the data active = inhibition mostly above about 38%, no sharp cut-off; inactive = mostly below about 40%;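 note: 0% = agonist challenge alone and 100% = reference antagonist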
TAAR1 antagonist = antagonists of human TAAR1. Q96RJ0. CHO RD-HGA16 TAAR1, Fluo-8 calcium fluorescence, antagonist. inhibition, % at 3 µM. 1.5% of 360,000 active. AID 624466;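 active = inhibition above a per-plate cutoff, the mean inhibition of test compounds on that plate plus 3 SD, cut at about 49% in these data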;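 note: 0% = DMSO plus EC80 beta-PEA response and 100% = DMSO alone without agonist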
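Material: CHO RD-HGA16 cells bearing hTAAR1; compound dosing: one-point dosing, 3 µM nominal final; schedule: dye loading 75 min at 37 °C, then 30 min room temperature; measured by: calcium fluorescence with Fluo-8; control set: vehicle and agonist controls; replication: n of 1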
CHO parental Ca = counter-screen: ATP calcium response change in parental CHO cells. parental CHO-K1, ATP-induced calcium, Fluo-8 fluorescence. 0.63% of 330,000 active. inhibition, % at 5.6 µM;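 active = inhibition above that plate's mean sample inhibition plus 3 SD, cut at about 26% in these data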;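 note: 0% = ATP-challenged DMSO wells and 100% = DMSO wells without ATP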
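test system = CHO parental line | reagent = ATP stimulus | measured by = intracellular calcium via Fluo-8 no-wash fluorescent dye | control set = ATP and no-ATP DMSO wells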
An asterisk follows results filed as active; · = no result given.

SMILES | TAAR1 ag | OX1R antag-1 | GPR7 antagonist | OX1R antag-2 | TAAR1 antagonist | CHO parental Ca
Nc1nonc1-n1nnc(C(=O)N/N=C/c2cccnc2)c1CSc1ccc(Cl)cc1 | 20.4 | 19.9 | -13.0 | 47.5* | 56.3* | -0.4
COc1ccc(OC)c(N(CC(=O)NCCSCc2ccco2)S(=O)(=O)c2ccccc2)c1 | 9.8 | -2.5 | 9.8 | 50.7* | 32.1 | -15.4
CCOC(=O)C1CCN(C(=O)c2c(C)oc3c2C(=O)c2ccccc2C3=O)CC1 | 2.3 | -33.2 | -13.5 | 70.3* | 26.4 | -18.2
S=C(NCCc1ccccc1)Nc1cccc2cnccc12 | 51.5* | 26.2 | 6.5 | 44.3 | 5.6 | 51.7*
Cc1ccc(CN2CC=CCS2(=O)=O)cc1 | 0.4 | · | · | · | -9.3 | ·
CCN(CC)C(=O)CSc1nnc2c3ccccc3n(C)c2n1 | 3.1 | -14.5 | -5.0 | 25.9 | -7.8 | -6.7
O=C(O)c1cc2ccccc2c(N=Nc2cccnc2)c1O | · | -12.5 | -16.6 | 73.6* | · | -8.3
Cn1c(=O)c2c(nc(NCc3ccc4c(c3)OCO4)n2Cc2ccc(F)cc2)n(C)c1=O | 17.7 | -32.9 | -7.3 | 13.3 | -1.2 | 22.5*
COc1cc(Nc2ccc(C(=O)O)cc2[N+](=O)[O-])cc(OC)c1 | 2.1 | -6.6 | -9.5 | 53.7* | -0.2 | -3.2
Cc1cccc(NC(=O)CSc2nnc3ccc(-c4cccnc4)nn23)c1 | 2.9 | · | · | · | -8.1 | ·
COc1cccc2c3c(c(C)nc12)CCN3c1ccccc1 | 8.3 | -11.0 | 0.8 | 63.8* | -19.6 | 8.0
Cc1cc(C)n(CCC(=O)N/N=C/c2c(O)ccc3ccccc23)n1 | 13.7 | -38.2 | -10.0 | 25.9 | -20.6 | -31.2
Cc1ccc(OCCN2CCC2(C)C(=O)NCc2ccc(C(F)(F)F)cc2)cc1 (centres undefined) | 0.0 | · | · | · | -18.7 | ·
COC(=O)c1sc(N2CCN(c3ccc(Cl)cc3)CC2)nc1N | 4.7 | 18.7 | 15.5 | 21.1 | 21.0 | 43.7*
CC[C@]1(C(=O)OC)[C@H]2C(=O)N(Cc3ccccc3)C(=O)[C@H]2[C@H]2CN(C)C(=NCc3ccccc3)N21 | · | -11.3 | · | 8.7 | · | 0.4
COc1cccc(/C=C2/SC(=S)N(CC(=O)NNC(=O)c3ccccc3O)C2=O)c1 | -1.4 | -3.1 | -4.3 | 48.2* | -5.7 | -10.8
CCOC(=O)/C(C#N)=C/Nc1ccccc1OC(F)(F)F | 0.1 | -37.1 | -21.0 | 11.1 | -32.6 | 45.5*
Cc1ccc(NC(=O)CSc2nnc(-c3ccco3)n2N)cc1F | 40.8* | -30.4 | -4.4 | 11.9 | -32.8 | -22.2
O=C1C=C(Nc2ccccc2C(=O)O)c2ccccc2C1=O | 1.0 | -6.5 | -12.6 | 50.7 | -14.1 | -5.0
O=C(OCc1cc(=O)n2c(n1)sc1ccccc12)c1ccc(O)cc1 | 5.3 | -21.7 | -11.5 | 52.6* | 4.5 | -15.1
Cc1noc(C)c1S(=O)(=O)N1CCCc2nc(-c3ccc(F)cc3)ccc21 | 1.7 | · | · | · | 9.8 | ·
CC1(c2ccc([N+](=O)[O-])cc2)NC(=O)N(CC(=O)Nc2cccnc2Cl)C1=O (centres undefined) | 56.7* | 19.1 | · | 15.4 | 21.1 | -3.1
O=C(Nc1cccc(S(=O)(=O)N2CCCCC2)c1)c1ccc(S(=O)(=O)C(F)F)cc1 | 10.6 | -15.1 | -5.2 | 18.9 | 52.8* | 4.3
COc1cccc(N)c1 | 2.1 | · | · | · | 4.7 | ·
CN(C)c1ccc(/C=C/C(=O)c2ccccc2O)cc1 | 21.6 | 14.1 | 0.2 | 19.5 | 30.4 | 37.8*
O=C(NN=C1c2ccccc2-c2ccccc21)c1ccccn1 | · | 85.1* | -12.3 | 75.4* | · | -31.9
N=c1c(C(=O)NCC2CCCO2)cc2c(=O)n3ccccc3nc2n1Cc1ccc(F)cc1 (centres undefined) | -1.2 | -27.7 | 9.3 | 54.5* | -8.0 | 9.5
Cc1cc(N2CCC(C)CC2)nc(SCC(=O)c2ccccc2)n1 | 19.8 | -30.0 | 5.9 | 25.4 | 53.9* | -3.4
